aSyn 5UTR inh = MLPCN primary screen, SNCA 5' untranslated region | alpha-synuclein 5'UTR reporter, inhibitor activity | inhibition, % (tested at 7.5 µM) | 300,000 tested, 0.82% active; in the data active means inhibition above about 60%; inconclusive means no clear call, values can overlap the other calls;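 further: H4 neuroglioblastoma cells stably carrying SNCA 5'UTR luciferase fusion; 0% = DMSO wells and 100% = positive control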
SKKanGAS inh = S. pyogenes SKKanGAS growth inhibitors in kanamycin, primary screen, streptokinase expression inhibitor project, SKKanGAS strain, BacTiter-Glo luminescence. 6 h. inhibition, % at 7.5 µM. 300,000 tested, 1.3% active. AID 1662, 2009;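 active means mean replicate score, as percent of positive control median, at least 50; inconclusive means mean below 50 but one replicate at or above 50; inactive means mean and every replicate below 50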;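 further: strain carries kanamycin resistance gene driven by streptokinase promoter and grows in 40 µg/ml kanamycin; loss of luminescence reflects streptokinase promoter inhibition or plain growth inhibition; 0% = median of DMSO wells and 100% = positive control at its reference dose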
T cruzi repl = inhibitors of intracellular T. cruzi growth, primary screen, luminescence, NIH3T3 host cells; T. cruzi beta-gal in NIH3T3, 90 h; inhibition, % (no concentration beside the values); 300,000 tested, 1.4% active;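 active means mean inhibition across valid replicates above about 55%, limit read from the data; inconclusive means mean below that limit but half or more replicates reach it; inactive means mean below it, under half of replicates reach it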;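 further: signal also drops with host cell toxicity which is not excluded here; 0% = plate median of DMSO wells and 100% = zero luminescence signal; higher percent means less beta-gal luminescence so fewer parasites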
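Read-out: Parasite load inhibition, % | Test system: Mouse NIH/3T3 fibroblasts infected with β-gal-expressing T. cruzi Tulahuen C4 | Amount: 5,000 cells/well | Medium: DMEM, 2% fetal bovine serum | Signal: GalScreen β-gal luminescence, detergent lysis, 60 min | Timing: 3 h attach, ≥90 h co-culture | Also added: Tulahuen C4 trypomastigotes, 5000/well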
Mdm2-MdmX inh = inhibitors of human Mdm2-MdmX association, primary screen, cell-based, luminescence, split luciferase, SaOS-2, uHTS | Protein Mdm4 (Homo sapiens) + E3 ubiquitin-protein ligase Mdm2 (Homo sapiens), … | SaOS-2 split-luciferase Mdm2/MdmX complementation | inhibition, % at 8 µM | 330,000 tested, 3% active;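 active means inhibition of at least 50% at 8 µM in the primary screen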
Target sequence (O15151 whole entry, looked up): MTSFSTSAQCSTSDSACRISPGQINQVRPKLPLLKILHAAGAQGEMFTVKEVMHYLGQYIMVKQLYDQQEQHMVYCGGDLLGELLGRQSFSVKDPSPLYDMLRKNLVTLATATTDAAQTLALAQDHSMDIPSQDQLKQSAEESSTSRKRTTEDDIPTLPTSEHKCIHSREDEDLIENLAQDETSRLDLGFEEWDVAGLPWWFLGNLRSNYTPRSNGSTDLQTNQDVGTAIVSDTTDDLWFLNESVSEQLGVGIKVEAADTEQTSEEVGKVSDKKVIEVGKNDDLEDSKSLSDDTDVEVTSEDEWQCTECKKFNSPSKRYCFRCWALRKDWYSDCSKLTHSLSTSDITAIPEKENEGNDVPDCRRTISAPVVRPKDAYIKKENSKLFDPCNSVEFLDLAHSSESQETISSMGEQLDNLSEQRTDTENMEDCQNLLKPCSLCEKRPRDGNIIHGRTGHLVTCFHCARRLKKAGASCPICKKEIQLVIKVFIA
Target sequence (Q00987 whole entry, looked up): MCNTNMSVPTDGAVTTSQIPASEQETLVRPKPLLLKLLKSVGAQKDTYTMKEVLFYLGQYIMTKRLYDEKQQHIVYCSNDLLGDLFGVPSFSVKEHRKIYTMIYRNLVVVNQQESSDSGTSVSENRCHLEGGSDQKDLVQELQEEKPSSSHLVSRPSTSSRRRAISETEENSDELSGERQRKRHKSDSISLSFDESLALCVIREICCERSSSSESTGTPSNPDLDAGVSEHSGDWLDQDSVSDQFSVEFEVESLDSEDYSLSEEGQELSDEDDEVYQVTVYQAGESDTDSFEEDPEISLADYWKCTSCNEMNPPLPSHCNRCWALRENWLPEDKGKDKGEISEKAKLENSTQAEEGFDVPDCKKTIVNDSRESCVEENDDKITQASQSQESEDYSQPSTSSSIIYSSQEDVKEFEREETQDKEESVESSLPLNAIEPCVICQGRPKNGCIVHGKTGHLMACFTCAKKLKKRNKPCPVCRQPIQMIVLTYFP
CSC inhib = cancer stem cell viability inhibitors, primary screen, luminescence; cancer stem cell-like cells viability; inhibition, % at 7.5 µM; 300,000 tested, 1.1% active; AID 2717, 2010; in the data active means inhibition above about 75%; inconclusive means no clear call, values can overlap the other calls; tested in HMLE shEcad cells
Mdm2-MdmX conf = Mdm2-MdmX complex disruptors, retested hits, confirmation, luminescence, single concentration | shares compounds with Mdm2-MdmX inh | Mdm2-MdmX binding, luminescent assay | inhibition, % at 8 µM | 10,000 tested, 55% active | AID 489028, 2010; in the data active means inhibition above about 40%
Full FLuc ctr = full-length luciferase signal inhibition, confirmation, counter-screen for Mdm2/MdmX interaction inhibitor project, cell-based, single concentration, SaOS-2 | AID 504607, 2011 | 6,200 tested, 77% active | SaOS-2 full-length luciferase counterscreen, luminescence | inhibition, % at 8 µM | shares compounds with Mdm2-MdmX inh;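 active means mean inhibition at 8 µM reaching about 37%, which flags the compound as non-specific, limit read from the data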;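 further: p53-null SaOS-2 cells with luciferase driven by a doxycycline-inducible promoter; compound on cells about two nights before reading with doxycycline added after day one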
Numbers without * were called inactive; ? = inconclusive; · = no result shown; + = active, no number. Shown are actives, neighbours in structure and some others; about 5.4% of the full set was active somewhere.

SMILES	aSyn 5UTR inh	SKKanGAS inh	T cruzi repl	Mdm2-MdmX inh	CSC inhib	Mdm2-MdmX conf	Full FLuc ctr
Cc1ccc(N(C)S(=O)(=O)c2cccc(C(=O)Oc3ccc4c(C)cc(=O)oc4c3)c2)cc1	43.5	36.3	3.8	-3.8	·	·	·
COc1ccccc1C1CCCN1Cc1nc(-c2ccc(C)s2)oc1C (stereo unspecified)	33.5	8.4	25.0	75.4*	·	66.3*	52.3*
CC(O)(c1ccccc1)C(c1ccccc1)C1CCCCN1 (stereo unspecified)	-6.3	0.0	1.9	-12.1	-11.3	·	·
CCC1(C)Cc2ccccc2-c2nc(NN)[nH]c(=O)c21 (stereo unspecified)	-6.2	6.9	14.9	9.8	-3.4	·	·
C=CCn1c2ccccc2c2nnc(SCCN3CCCCC3)nc21	-16.3	-3.1	46.1	14.9	25.5	·	·
C=CCC[C@H](Cc1ccc(F)cc1)C(=O)OC[C@H](Cc1c[nH]c2ccccc12)NC(=O)[C@H](CC=C)CC(=O)NCCO	·	·	·	33.3	7.2	·	·
CC(NC(=O)CN1C(=O)NC(Cc2ccccc2)(Cc2ccccc2)C1=O)C12CC3CC(CC(C3)C1)C2 (stereo unspecified)	13.7	14.4	61.3*	77.3*	13.7	45.0*	64.5*
COc1ccc(NC(=O)/C(C#N)=C\c2cc(C)n(-c3ccc4c(c3)OCO4)c2C)cc1	-107.0	38.2	2.9	58.4*	48.0	54.9*	75.2*
COc1ccc(NC(=O)c2cccc(S(=O)(=O)N3CCCCCC3)c2)cc1	-5.8	4.6	9.3	19.1	1.7	·	·
Cc1nc(Nc2cnc(/C=C/c3cc(C(=O)Nc4cccc(C(F)(F)F)c4)ccc3C)cn2)cc(N2CCNCC2)n1	81.2*	72.3*	45.0	89.8*	136.2*	52.1*	49.5*
COc1ccc2nc(NC(=O)CSC(C)C(=O)Nc3cc(C)on3)sc2c1 (stereo unspecified)	-37.5	15.3	-16.7	1.2	-0.7	·	·
Clc1ccc2c(c1)C(N1CCNCC1)Cc1ccccc1S2 (stereo unspecified)	20.9	16.8	3.8	100.8*	-6.0	100.1*	39.2*
C/C=C1\COC(C(=O)NCCN2CCCC2)(C(F)(F)F)C=C1C=C1CCCCC1 (stereo unspecified)	-31.9	9.6	41.9	52.7*	34.4	20.2	·
Cc1ccc(Cn2c(C(C)Nc3nc(-c4ccc(F)cc4)cs3)nc3cc(C(F)(F)F)ccc32)cc1 (stereo unspecified)	-18.1	29.0	-12.5	50.3*	43.4	-0.7	·
Cc1cccc(OCCN2C(=O)C(=O)c3cc(C)ccc32)c1	-49.9	7.2	23.2	68.6*	61.1	61.6*	89.6*
Cc1ccc(C2C(C#N)=C(N)Oc3cc4c(cc32)OCO4)cc1 (stereo unspecified)	-10.3	-1.7	-2.3	55.4*	41.6	65.2*	63.9*
COC(=O)c1c(NC(=O)COC(=O)[C@@H](NS(=O)(=O)c2cccc(Cl)c2)C(C)C)sc2c1CCC2	27.6	32.4	21.3	2.6	·	·	·
COc1ccc(CN(C)CC(=O)Nc2ccccc2C(=O)NC2CC2)cc1F	·	·	·	-4.6	0.0	·	·
CCOC(=O)/C=c1\s/c(=C\c2sccc2C)c(=O)n1CC(=O)NCc1ccc(C)cc1	40.4	-3.7	7.9	66.0*	13.9	13.7	·
CC(C)CC1NC(=S)N(Cc2ccccc2)C1=O (stereo unspecified)	20.6	15.7	13.4	87.2*	21.6	82.0*	53.4*
CC(C)c1cc(-c2cc(-c3ccc(Cl)cc3)on2)nc(NC2CCCC2)n1	3.6	27.2	24.9	26.9	39.9	·	·
O=C(Nc1cccc(Cl)c1)C1CCCN(C2=NS(=O)(=O)c3ccccc32)C1 (stereo unspecified)	·	·	·	16.0	·	·	·
Nc1nc(C2CC2)c(Sc2sc(N)nc2C2CC2)s1	36.1	6.6	7.9	50.5*	31.2	38.4	119.5*
CCOC(=O)N1CCN(CC(=O)Nc2nc3ccc(OC)cc3s2)CC1	14.5	0.4	-4.3	14.0	-6.5	·	·
CCOc1ccc(NC(=O)CCc2nnc3ccc(N4CCC5(CC4)OCCO5)nn23)cc1	33.2	-3.3	-4.9	10.4	-18.1	·	·
SMILES	aSyn 5UTR inh	SKKanGAS inh	T cruzi repl	Mdm2-MdmX inh	CSC inhib	Mdm2-MdmX conf	Full FLuc ctr
CCOc1ccc(-n2c(SCc3cc(=O)oc4cc(C)ccc34)nnc2-c2cccnc2)cc1	19.4	-3.3	1.1	8.5	-2.9	·	·
CCN(CC)CCN1C(=O)C(O)=C(C(=O)c2cc3cccc(OC)c3o2)C1c1ccc(F)cc1 (stereo unspecified)	-11.7	-2.6	0.4	1.0	-8.9	·	·
O=S(=O)(c1ccc(Cl)cc1)c1cnc2ccccc2n1	-14.6	1.6	-41.2	53.1*	36.6	17.6	·
CS(=O)(=O)Nc1ccccc1C(=O)Nc1cc(Cl)cc(Cl)c1	-21.7	20.5	-25.5	60.4*	58.9	92.2*	28.3
Cc1ccc(N2CC(C(=O)Nc3nccs3)CC2=O)cc1Cl (stereo unspecified)	7.3	3.9	-26.6	83.7*	56.6	69.0*	+
O=C(NCCCCNC(=O)c1ccc(Br)cc1)c1ccc(Br)cc1	5.3	-9.0	-16.9	76.9*	-1.0	21.3	·
COc1ccc(-c2nnc(SCC(=O)Nc3sc4c(c3C#N)CCCC4)n2-c2ccccc2)cc1	33.9	15.6	-14.6	78.3*	·	0.5	·
COc1ccc(OCC(=O)Nc2ccc3c(c2)nc(CCN2CCC(C)CC2)n3C)cc1	13.9	-0.9	-4.2	9.1	2.2	·	·
Cc1c(C(=O)N2CCC(C)CC2)oc2ccc3c(c12)C(O)CC1(CCCCC1)O3 (stereo unspecified)	2.3	-10.8	6.3	75.6*	11.6	23.4	·
COc1ccccc1N(CC(=O)N/N=C/c1c(O)ccc2ccccc12)S(C)(=O)=O	?	8.7	6.7	77.0*	24.7	77.2*	26.2
Nc1ccc2c(c1)OC1(CCCC1)O2	40.8	-1.4	-0.8	69.6*	19.1	80.4*	36.8*
CCCn1c(COc2ccccc2OC)nc2ccccc21	-20.6	7.7	-2.3	-25.3	5.6	·	·
Cc1ccc2cccc(NC(=O)c3ccc(Br)o3)c2n1	39.1	-3.1	1.7	61.4*	·	63.1*	54.8*
COc1ccc(COCC(O)CN2CCC(CN3C(=O)c4cccc5cccc(c45)C3=O)CC2)cc1OC (stereo unspecified)	-24.6	2.4	40.5	14.8	-2.7	·	·
Cc1ccc(S(=O)(=O)CCc2nnc(N)s2)cc1C	2.0	-4.5	-17.6	29.2	-13.0	·	·
O=S(=O)(Nc1nc2ccccc2nc1Nc1ccc2c(c1)OCO2)c1ccc(F)cc1	-14.5	23.2	-35.3	50.1*	-0.2	26.7	·
CCN(CC)c1ccc2nc3ccc(N)cc3[n+](-c3ccccc3)c2c1	·	·	·	91.7*	·	92.8*	23.6

Bioassay records: PubChem, several laboratories
